According to ChEMBL document CHEMBL4665898, “Semisynthetic Analogs of the Antibiotic Fidaxomicin-Design, Synthesis, and Biological Evaluation” (ACS Med Chem Lett, 2020):
Values after ≈ are worked out from the molar mass of the structure shown.

Assays:
Clostridioides difficile [1] = experiment: Antibacterial activity against Clostridium difficile 8290 incubated for 46 hrs in anaerobic condition by CLSI-based broth microdilution assay; assay type: functional
Clostridioides difficile [2] = experiment: Antibacterial activity against Clostridium difficile ATCC 700057 incubated for 46 hrs in anaerobic condition by CLSI-based broth microdilution assay; assay type: functional
Clostridioides difficile [3] = experiment: Antibacterial activity against Clostridium difficile ATCC 9689 incubated for 46 hrs in anaerobic condition by CLSI-based broth microdilution assay; assay type: functional; conditions: ATCC 9689 = DSM 1296
Clostridioides difficile [4] = experiment: Antibacterial activity against Clostridium difficile 8264 incubated for 46 hrs in anaerobic condition by CLSI-based broth microdilution assay; assay type: functional
Clostridioides difficile [5] = experiment: Antibacterial activity against Clostridium difficile 5680 incubated for 46 hrs in anaerobic condition by CLSI-based broth microdilution assay; assay type: functional
Clostridioides difficile [6] = experiment: Antibacterial activity against Clostridium difficile ATCC 43255 incubated for 46 hrs in anaerobic condition by CLSI-based broth microdilution assay; assay type: functional
Clostridioides difficile [7] = experiment: Antibacterial activity against Clostridium difficile BAA-1875 incubated for 46 hrs in anaerobic condition by CLSI-based broth microdilution assay; assay type: functional
Clostridioides difficile [8] = experiment: Antibacterial activity against Clostridium difficile 8260 incubated for 46 hrs in anaerobic condition by CLSI-based broth microdilution assay; assay type: functional
Clostridioides difficile [9] = experiment: Antibacterial activity against Clostridium difficile 8282 incubated for 46 hrs in anaerobic condition by CLSI-based broth microdilution assay; assay type: functional
Clostridioides difficile [10] = experiment: Antibacterial activity against Clostridium difficile BAA-1805 incubated for 46 hrs in anaerobic condition by CLSI-based broth microdilution assay; assay type: functional
Staphylococcus aureus = experiment: Antibacterial activity against Staphylococcus aureus ATCC 29213 incubated overnight by broth dilution method; assay type: functional
In short: (§1)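 Strains pre-grown overnight at 37 °C on Mueller Hinton II agar; CLSI broth dilution, inoculum about 7.5 × 10^5 CFU/well. Compounds taken from 1.0 mg/mL stocks in 50 % methanol/H2O, diluted in H2O as 2-fold series. Plates held at 37 °C overnight; MIC read visually as lowest concentration with no growth.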

Bacillus subtilis = experiment: Antibacterial activity against Bacillus subtilis DSM3256 incubated overnight by broth dilution method; assay type: functional; in short: as §1
[11] = system: Mycobacterium tuberculosis; experiment: Antimycobacterial activity against recombinant Mycobacterium tuberculosis H37Rv expressed in green fluorescence protein by measuring increase in fluorescence after 10 days in presence of middlebrook 7H9/OADC medium by GFP reporter gene assay; assay type: functional; conditions: 240 h, time 10 day
[12] = Aqueous solubility of the compound in phosphate buffer at pH 7 after 5 hrs by UHPLC analysis; assay type: physicochemical
In short: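 Solid added to 1.0 mL pH 7 phosphate buffer containing 50 µg/mL caffeine internal standard until saturated. Stirred 5 h at room temperature, passed through a 0.22 µm filter, then run on C18 UHPLC with a water/MeCN + 0.1 % HCOOH gradient. Analyte/IS peak-area ratio was converted to concentration using a linear calibration from MeOH standards at 50–500 µg/mL.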

SMILES	MIC (Clostridioides difficile [1]) [µg/mL]	MIC (Clostridioides difficile [2]) [µg/mL]	MIC (Clostridioides difficile [3]) [µg/mL]	MIC (Clostridioides difficile [4]) [µg/mL]	MIC (Clostridioides difficile [5]) [µg/mL]	MIC (Clostridioides difficile [6]) [µg/mL]	MIC (Clostridioides difficile [7]) [µg/mL]	MIC (Clostridioides difficile [8]) [µg/mL]	MIC (Clostridioides difficile [9]) [µg/mL]	MIC (Clostridioides difficile [10]) [µg/mL]	MIC (Staphylococcus aureus) [µg/mL]	MIC (Bacillus subtilis) [µg/mL]	MIC90 [11] [µg/mL]	solubility at 5 h [12] [µg/mL]
CCc1c(Cl)c(Oc2nncnn2)c(Cl)c(Oc2nncnn2)c1C(=O)O[C@@H]1[C@@H](O)[C@@H](OC)[C@@H](OC/C2=C\C=C\C[C@H](O)/C(C)=C/[C@H](CC)[C@@H](O[C@@H]3OC(C)(C)[C@@H](OC(=O)C(C)C)[C@H](O)[C@@H]3O)/C(C)=C/C(C)=C/C[C@@H]([C@@H](C)O)OC2=O)O[C@H]1C	0.12 (≈ 0.0985 µM)	0.06 (≈ 0.0493 µM)	0.03 (≈ 0.0246 µM)	0.25 (≈ 0.205 µM)	0.5 (≈ 0.41 µM)	0.12 (≈ 0.0985 µM)	0.25 (≈ 0.205 µM)	0.12 (≈ 0.0985 µM)	0.06 (≈ 0.0493 µM)	0.25 (≈ 0.205 µM)	–	–	–	–
CCOC(=O)COc1c(Cl)c(O)c(C(=O)O[C@@H]2[C@@H](O)[C@@H](OC)[C@@H](OC/C3=C\C=C\C[C@H](O)/C(C)=C/[C@H](CC)[C@@H](O[C@@H]4OC(C)(C)[C@@H](OC(=O)C(C)C)[C@H](O)[C@@H]4O)/C(C)=C/C(C)=C/C[C@@H]([C@@H](C)O)OC3=O)O[C@H]2C)c(CC)c1Cl	16 (≈ 14 µM)	8 (≈ 6.99 µM)	2 (≈ 1.75 µM)	> 16	> 16	> 16	8 (≈ 6.99 µM)	16 (≈ 14 µM)	8 (≈ 6.99 µM)	> 16	16 (≈ 14 µM)	32 (≈ 28 µM)	2	–
CCc1c(Cl)c(OCCOCCOCCOCCOCCOCCOC)c(Cl)c(OCCOCCOCCOCCOCCOCCOC)c1C(=O)O[C@@H]1[C@@H](O)[C@@H](OC)[C@@H](OC/C2=C\C=C\C[C@H](O)/C(C)=C/[C@H](CC)[C@@H](O[C@@H]3OC(C)(C)[C@@H](OC(=O)C(C)C)[C@H](O)[C@@H]3O)/C(C)=C/C(C)=C/C[C@@H]([C@@H](C)O)OC2=O)O[C@H]1C	–	–	–	–	–	–	–	–	–	–	–	–	–	504 (≈ 312 µM)
CCc1c(Cl)c(OCCOCCOCCOCCOCCOCCOCCOCCn2cc(CN3CCN(/N=C/c4c5c(O)c6c(O)c(C)c7c(c6c4O)C(=O)[C@@](C)(O/C=C/[C@H](OC)[C@@H](C)[C@@H](OC(C)=O)[C@H](C)[C@H](O)[C@H](C)[C@@H](O)[C@@H](C)/C=C/C=C(\C)C(=O)N5)O7)CC3)nn2)c(Cl)c(O)c1C(=O)O[C@@H]1[C@@H](O)[C@@H](OC)[C@@H](OC/C2=C\C=C\C[C@H](O)/C(C)=C/[C@H](CC)[C@@H](O[C@@H]3OC(C)(C)[C@@H](OC(=O)C(C)C)[C@H](O)[C@@H]3O)/C(C)=C/C(C)=C/C[C@@H]([C@@H](C)O)OC2=O)O[C@H]1C	0.03 (≈ 0.0131 µM)	≤ 0.015	≤ 0.015	0.03 (≈ 0.0131 µM)	≤ 0.015	≤ 0.015	≤ 0.015	≤ 0.015	4 (≈ 1.75 µM)	≤ 0.015	4 (≈ 1.75 µM)	4 (≈ 1.75 µM)	0.5	–
CCc1c(Cl)c(OCC(=O)N2CCC(O)CC2)c(Cl)c(O)c1C(=O)O[C@@H]1[C@@H](O)[C@@H](OC)[C@@H](OC/C2=C\C=C\C[C@H](O)/C(C)=C/[C@H](CC)[C@@H](O[C@@H]3OC(C)(C)[C@@H](OC(=O)C(C)C)[C@H](O)[C@@H]3O)/C(C)=C/C(C)=C/C[C@@H]([C@@H](C)O)OC2=O)O[C@H]1C	–	–	–	–	–	–	–	–	–	–	–	–	–	180 (≈ 150 µM)
CCc1c(Cl)c(OCCCn2cc(COCCOCCOCCOCCOCCC(=O)O)nn2)c(Cl)c(O)c1C(=O)O[C@@H]1[C@@H](O)[C@@H](OC)[C@@H](OC/C2=C\C=C\C[C@H](O)/C(C)=C/[C@H](CC)[C@@H](O[C@@H]3OC(C)(C)[C@@H](OC(=O)C(C)C)[C@H](O)[C@@H]3O)/C(C)=C/C(C)=C/C[C@@H]([C@@H](C)O)OC2=O)O[C@H]1C	–	–	–	–	–	–	–	–	–	–	–	–	–	> 2000
CCc1c(Cl)c(OCC(=O)N2CCNCC2)c(Cl)c(O)c1C(=O)O[C@@H]1[C@@H](O)[C@@H](OC)[C@@H](OC/C2=C\C=C\C[C@H](O)/C(C)=C/[C@H](CC)[C@@H](O[C@@H]3OC(C)(C)[C@@H](OC(=O)C(C)C)[C@H](O)[C@@H]3O)/C(C)=C/C(C)=C/C[C@@H]([C@@H](C)O)OC2=O)O[C@H]1C	0.25 (≈ 0.211 µM)	0.25 (≈ 0.211 µM)	0.03 (≈ 0.0253 µM)	0.5 (≈ 0.422 µM)	0.5 (≈ 0.422 µM)	0.5 (≈ 0.422 µM)	0.5 (≈ 0.422 µM)	0.03 (≈ 0.0253 µM)	0.06 (≈ 0.0507 µM)	0.5 (≈ 0.422 µM)	> 64	> 64	1	81 (≈ 68.4 µM)
CCc1c(Cl)c(OCC(=O)N2CCC(O)CC2)c(Cl)c(OCC(=O)N2CCC(O)CC2)c1C(=O)O[C@@H]1[C@@H](O)[C@@H](OC)[C@@H](OC/C2=C\C=C\C[C@H](O)/C(C)=C/[C@H](CC)[C@@H](O[C@@H]3OC(C)(C)[C@@H](OC(=O)C(C)C)[C@H](O)[C@@H]3O)/C(C)=C/C(C)=C/C[C@@H]([C@@H](C)O)OC2=O)O[C@H]1C	–	–	–	–	–	–	–	–	–	–	–	–	–	213 (≈ 159 µM)
CCc1c(Cl)c(OCC(=O)N2CCN(c3cc4c(cc3F)c(=O)c(C(=O)O)cn4C3CC3)CC2)c(Cl)c(O)c1C(=O)O[C@@H]1[C@@H](O)[C@@H](OC)[C@@H](OC/C2=C\C=C\C[C@H](O)/C(C)=C/[C@H](CC)[C@@H](O[C@@H]3OC(C)(C)[C@@H](OC(=O)C(C)C)[C@H](O)[C@@H]3O)/C(C)=C/C(C)=C/C[C@@H]([C@@H](C)O)OC2=O)O[C@H]1C	0.12 (≈ 0.084 µM)	0.06 (≈ 0.042 µM)	≤ 0.015	0.12 (≈ 0.084 µM)	0.12 (≈ 0.084 µM)	0.03 (≈ 0.021 µM)	0.06 (≈ 0.042 µM)	0.03 (≈ 0.021 µM)	0.03 (≈ 0.021 µM)	0.12 (≈ 0.084 µM)	> 64	32 (≈ 22.4 µM)	1	–
O=C(O)c1cn(C2CC2)c2cc(N3CCNCC3)c(F)cc2c1=O [CIPROFLOXACIN]	–	–	–	–	–	–	–	–	–	–	–	–	1	–
CCc1c(Cl)c(OCCCn2cc(CCN3CCC(N)CC3)nn2)c(Cl)c(O)c1C(=O)O[C@@H]1[C@@H](O)[C@@H](OC)[C@@H](OC/C2=C\C=C\C[C@H](O)/C(C)=C/[C@H](CC)[C@@H](O[C@@H]3OC(C)(C)[C@@H](OC(=O)C(C)C)[C@H](O)[C@@H]3O)/C(C)=C/C(C)=C/C[C@@H]([C@@H](C)O)OC2=O)O[C@H]1C	4 (≈ 3.09 µM)	2 (≈ 1.55 µM)	0.5 (≈ 0.387 µM)	8 (≈ 6.19 µM)	8 (≈ 6.19 µM)	4 (≈ 3.09 µM)	2 (≈ 1.55 µM)	4 (≈ 3.09 µM)	1 (≈ 0.773 µM)	8 (≈ 6.19 µM)	> 64	> 64	4	–
CCOC(=O)COc1c(Cl)c(CC)c(C(=O)O[C@@H]2[C@@H](O)[C@@H](OC)[C@@H](OC/C3=C\C=C\C[C@H](O)/C(C)=C/[C@H](CC)[C@@H](O[C@@H]4OC(C)(C)[C@@H](OC(=O)C(C)C)[C@H](O)[C@@H]4O)/C(C)=C/C(C)=C/C[C@@H]([C@@H](C)O)OC3=O)O[C@H]2C)c(OCC(=O)OCC)c1Cl	16 (≈ 13 µM)	16 (≈ 13 µM)	4 (≈ 3.25 µM)	> 16	> 16	> 16	16 (≈ 13 µM)	16 (≈ 13 µM)	16 (≈ 13 µM)	> 16	32 (≈ 26 µM)	8 (≈ 6.5 µM)	0.5	–
CO[C@H]1/C=C/O[C@@]2(C)Oc3c(C)c(O)c4c(O)c(c(/C=N/N5CCN(C)CC5)c(O)c4c3C2=O)NC(=O)/C(C)=C\C=C\[C@H](C)[C@H](O)[C@@H](C)[C@@H](O)[C@@H](C)[C@H](OC(C)=O)[C@@H]1C [RIFAMPIN]	≤ 0.015	≤ 0.015	≤ 0.015	≤ 0.015	≤ 0.015	≤ 0.015	≤ 0.015	> 16	> 16	≤ 0.015	0.008 (≈ 0.00972 µM)	0.25 (≈ 0.304 µM)	–	–
CCc1c(Cl)c(OCCCn2cc(CCN3CCC(N)CC3)nn2)c(Cl)c(OCCCn2cc(CCN3CCC(N)CC3)nn2)c1C(=O)O[C@@H]1[C@@H](O)[C@@H](OC)[C@@H](OC/C2=C\C=C\C[C@H](O)/C(C)=C/[C@H](CC)[C@@H](O[C@@H]3OC(C)(C)[C@@H](OC(=O)C(C)C)[C@H](O)[C@@H]3O)/C(C)=C/C(C)=C/C[C@@H]([C@@H](C)O)OC2=O)O[C@H]1C	> 16	> 16	> 16	> 16	> 16	> 16	> 16	> 16	> 16	> 16	> 64	8 (≈ 5.23 µM)	16	451 (≈ 295 µM)
